Runt-CBFb FRET – inhibitors of human RUNX1 Runt domain binding to CBFb | Q01196+Q13951 | AID 1496 | Cerulean-Runt/Venus-CBFb FRET ratio 530/480, 1 h | inhibition, % at 20 µM | 220,000 tested, 0.46% active;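 active means inhibition over about 50% at 20 µM in the single-dose screen, limit read from the data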;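 further: 0% = DMSO wells and 100% = excess unlabeled CBFb competitor control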
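Assay system: Cerulean-Runt domain fusion protein, energy donor; Signal: fluorescence energy transfer, 422 nm excitation, 530/480 nm emission; Timing: 1 h compound exposure, room temperature; Control set: unlabeled CBFb; Medium: Tris buffer pH 7.5 with salts and BSA; Compound: single test concentration of 20 µM, 1% DMSO final; Probe or stimulus: Venus-CBFb 100 nM.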
14-3-3 Bad inh – disrupts binding of bovine 14-3-3 zeta to phospho-Bad peptide; inhibition, % at 21.7 µM; P63103; TR-FRET 14-3-3zeta/Dy647-pBad peptide displacement, 1 h; 220,000 tested, 0.71% active;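 active means inhibition above about 70%, limit read from the data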;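 further: 0% = full 14-3-3 plus peptide FRET controls and 100% = background without 14-3-3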
Target sequence (P63103 whole entry, looked up): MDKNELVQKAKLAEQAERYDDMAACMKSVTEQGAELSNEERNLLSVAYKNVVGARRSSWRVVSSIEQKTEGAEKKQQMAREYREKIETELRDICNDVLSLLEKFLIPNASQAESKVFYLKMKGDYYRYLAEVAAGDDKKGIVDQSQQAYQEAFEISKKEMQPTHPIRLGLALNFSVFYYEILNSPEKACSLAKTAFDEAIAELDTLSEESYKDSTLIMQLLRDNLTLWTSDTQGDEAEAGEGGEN
TbHK1 inh – T. brucei hexokinase 1 inhibition; recombinant TbHK1, G6PDH-coupled NADH A340; inhibition, % at 10 µM; 220,000 tested, 0.11% active; AID 1430;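 active means inhibition of 50% or more in the single-dose primary screen; inactive means inhibition below 50%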
Hck-Nef inh – inhibitors of human Hck kinase activated by Nef. Recombinant Hck-YEEI plus Nef, Z-Lyte FRET kinase assay. 220,000 tested, 0.68% active. inhibition, % at 20 µM. P08631;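 active means Hck-Nef kinase inhibition above about 50%, limit read from the data; inactive means inhibition below that limit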;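 further: 0% = DMSO with Hck plus Nef and 100% = Hck alone without Nef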
RanGTP-Impb inh – inhibitors of RanGTP-importin-beta interaction, primary screen, biochemical, FRET, CFP-Ran, YFP-importin-beta, homogeneous; inhibition, % (test concentration not listed); cell-free CFP-Ran/YFP-importin-beta FRET ratio; 300,000 tested, 1.1% active;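 active means more than half of the replicate wells show a fall in the fluorescence ratio signal beyond about 16%, limit read from the data, passing the limit was not always enough; inconclusive means exactly half of the replicate wells pass the set limit; inactive means fewer than half of replicates pass the limit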;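 further: 0% = DMSO wells and 100% = Ran loaded with GDP instead of GTP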
Runt-SMMHC FRET – Runt domain-CBFb-SMMHC interaction inhibition | Q01196+Q13951 | Cerulean-Runt/Venus-CBFb-SMMHC FRET ratio 530/480, 1 h | inhibition, % at 20 µM | 220,000 tested, 0.74% active | AID 1434;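 active means mean inhibition across duplicate retests at 20 µM reaching about 50%, limit read from the data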;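 further: 0% = DMSO wells and 100% = wells with excess untagged CBFb-SMMHC; inhibitors lower the FRET ratio by blocking Runt binding to CBFb-SMMHC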
Active calls of the source: *; ? = inconclusive; / = no result given; [ ] = remark or other dose. A selection: hits, their analogues and other compounds. The true share with any hit is near 2.2%.

SMILES	Runt-CBFb FRET	14-3-3 Bad inh	TbHK1 inh	Hck-Nef inh	RanGTP-Impb inh	Runt-SMMHC FRET
Cc1ccccc1-n1c(C)nnc1SCC(=O)NC1CCCc2ccccc21 (stereo not given)	0	92*[fluorescence artefact?]	-3	-1	-3	0
Cc1ccc(CNC(=O)/C(C#N)=C\c2ccc(N(C)C)cc2)cc1	12	4	5	3	72*	61*
COc1ccc2nc3cc(Cl)ccc3c(C#N)c2c1	16	6	-8	8	51*	29
COc1ccc(C(=O)NCCNc2nc3ccc(C)cc3cc2C#N)cc1	/	/	/	/	65*	/
CC(C(=O)O)N1C(=O)C2C3CC(C2C1=O)C1C(c2ccccc2)c2sc(=O)[nH]c2SC31 (stereo not given)	18	8	1	0	74*	12
O=C(O)CCN1C(=O)/C(=C/c2cn(-c3ccccc3)nc2-c2cccs2)SC1=S	/	76*	26	40	/	/
CCOC(=O)C1(Cc2cccc(OC)c2)CCCN(Cc2cc(OC)c(O)c(OC)c2)C1 (stereo not given)	/	/	/	/	0	/
CCOc1ccc(S(=O)(=O)N2CCCC(C(=O)N3CCN(CC)CC3)C2)cc1Cl (stereo not given)	/	/	/	/	8	/
N#Cc1cc(Sc2ccccn2)c([N+](=O)[O-])cc1C#N	1	1	-10	8	0	-8
CC(C)(C)OC(=O)N1CC=C2C(C#N)=C(N)C(C#N)(C#N)[C@H](c3cccnc3)[C@H]2C1	16	-16	-3	-2	18*	29
COC(=O)c1noc(C)c1-c1ccnn1C(=O)c1ccc(C)cc1	-1	1	-11	-152	12*	-6
COc1ccc(NC(=O)c2csc(C)c2)cc1OC	/	/	/	/	-6	/
CC1CCc2cc(F)ccc2N1C(=O)CCC(=O)O (stereo not given)	-1	-5	-4	0	3	-1
CC(=O)Nc1ccc(N=Cc2c(O)c3ccccc3oc2=O)cc1	/	/	/	/	3	/
CCOC(=O)C1CCCN(C(=O)CSCc2ccccc2)C1 (stereo not given)	0	84*	1	0	-4	2
CN(C(=O)COC(=O)c1ccccc1SCC(=O)NC1CCCCCCC1)C1CCS(=O)(=O)C1 (stereo not given)	-3	4	27	3	-3	2
COc1ccc(S(=O)(=O)N2CCOCC2)cc1NC(=O)Cn1nnc2ccccc2c1=O	2	3	5	-4	-2	-1
O=C1c2ccc3c4c(ccc(c24)C(=O)N1CCCCO)C(=O)N(CCCCO)C3=O	-3	96*	-20	7	-2	-5
c1ccc(-c2ccc(-c3nccc4ccccc34)[nH]2)cc1	30	2	-11	57*	/	61*
O=S(=O)(O)c1nc2ccccc2n1Cc1cccc2ccccc12	2	8	-7	8	-5	-10
O=c1c2ccccc2[nH]c2ccc(F)cc12	3	-9	-11	71*	116*	87*
COCCNC(=O)c1ccc2c(=O)n(CCOC)c(=O)[nH]c2c1	-1	85*	-7	5	-2	-1
Cn1cc(C(=O)Nc2ccc(F)c(Cl)c2)cn1	0	-16	1	-2	-3	4
O=C(O)CCCCCN1C(=O)/C(=C\c2cn(-c3ccccc3)nc2-c2cccs2)SC1=S	0	64	33	30	-20	-25
CCc1cc2c(CN3CCN(CC)CC3)cc(=O)oc2cc1O	18	2	-26	22	115*	61*
SMILES	Runt-CBFb FRET	14-3-3 Bad inh	TbHK1 inh	Hck-Nef inh	RanGTP-Impb inh	Runt-SMMHC FRET
Cc1ccc(-c2ccc(/C=C3/NC(=O)NC3=O)o2)cc1[N+](=O)[O-]	22	90*[fluorescence artefact?]	-12	15	6	8
O=C(c1cccnc1)N1CCN(Cc2cccc(Br)c2)CC1	-2	71*	-9	11	0	-10
Cc1cccc(NC(=O)c2cc3c(=O)n4ccccc4nc3s2)c1	/	/	/	/	-26	/
Cc1cc(C)cc(OCC(=O)NNC(=O)CCC(=O)NCc2ccccc2)c1	-3	5	-5	1	-2	0
O=C(CC(C(=O)O)c1c[nH]c2ccccc12)c1ccccc1 (stereo not given)	1	2	-2	32	42*	3
COc1ccc(C2CC(c3ccccc3)=NN2c2ccc(/C=N/NC(=O)c3ccncc3)cc2)cc1 (stereo not given)	-112	-2	-5	4	19*	-248
COc1ccc(-c2csc(Nc3ccc(S(N)(=O)=O)cc3)n2)cc1	1	70*[fluorescence artefact?]	-23	1	4	1
O=C(Cn1nnc(-c2ccc(F)cc2)n1)OCC(=O)c1ccccc1	-1	1	3	8	20*	-6
O=C(NCCCn1ccnc1)C(Cc1ccccc1)N1C(=O)c2ccccc2C1=O (stereo not given)	5	-4	-3	-1	-3	4
COc1ccccc1N1CCN(C(=O)c2ccc3nc(-c4ccco4)c(-c4ccco4)nc3c2)CC1	9	-9	-7	4	33*	-43
Cc1c(N=C2SCC(=O)N2/N=C\c2ccc(Br)cc2)c(=O)n(-c2ccccc2)n1C	-1	1	-19	7	5	-3
CCCCn1c(N)c(NCC)c(=O)[nH]c1=O	24	-3	1	0	/	70*
COc1cc(OC)cc(C(=O)OCC(=O)NCCCc2ccccc2)c1	/	/	/	/	-2	/
COc1cc(NC(=S)N2CCN(C(=O)C3CCCO3)CC2)c(OC)cc1Cl (stereo not given)	0	-5	-6	3	-2	-1
C=CCn1c(=O)c2ccccc2n2c(SCC(=O)NCC)nnc12	/	/	/	/	0	/
CCCCC(=O)Nc1ccc(C(=O)N(CC)c2ccccc2C)cc1	-1	-6	-4	-19	-1	0
CCN1CCN(C(c2ccc(OC)cc2)C(O)C(=O)c2c[nH]c3ccccc23)CC1 (stereo not given)	3	0	-4	2	3	-2
Cc1cccn2c(=O)c3cc(C(=O)N4CCN(C(=O)c5ccco5)CC4)n(C)c3nc12	4	8	-15	41	-2	19
CSC(=S)N/N=C/c1ccc(N(C)C)cc1	18	-20	3	18	1	52*
CC(=O)c1ccc(Nc2ncnc3c2oc2ccccc23)cc1	-1	72*	-23	2	0	0
COCCNc1oc(-c2ccc(C)cc2)nc1C#N	-2	-16	-22	0	11	-2
CCOC(=O)C1CCN(C(=O)c2cc3c(=O)n4ccccc4nc3n2C)CC1	22	19	-15	13	?	51*
N#Cc1nc(COc2ccc(-c3ccccc3)cc2)oc1NCCCN1CCOCC1	-1	10	-10	2	5	-1
